{"source": "ChEMBL document CHEMBL3877250", "about": "“Design, synthesis, and biological evaluation of (2E)-(2-oxo-1, 2-dihydro-3H-indol-3-ylidene)acetate derivatives as anti-proliferative agents through ROS-induced cell apoptosis” (Eur J Med Chem, 2016)", "key": {"[1]": {"test": "Cytotoxicity against human SW480 cells assessed as growth inhibition at 20 uM after 72 hrs by CCK-8 assay", "type": "functional", "conditions": "SW480, 72 h, read-out: GI", "method_in_brief": "(§1)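 Cells kept in RPMI 1640 with 10% heat-inactivated fetal calf serum and 1% streptomycin/penicillin at 37 °C, 5% CO2. After compound exposure, CCK-8 was added and cells were incubated 4 h at 37 °C, then absorbance was read at 450 nm. Viability is relative to untreated cells (100%). IC50 comes from nonlinear regression, mean of three separate determinations. Single-concentration screen at 20 µM.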"}, "[2]": {"test": "Cytotoxicity against human HL60 cells assessed as growth inhibition at 20 uM after 72 hrs by CCK-8 assay", "type": "functional", "conditions": "HL-60, 72 h, read-out: GI", "method_in_brief": "as §1"}, "[3]": {"test": "Cytotoxicity against human Saos2 cells assessed as growth inhibition at 20 uM after 72 hrs by CCK-8 assay", "type": "functional", "conditions": "SAOS-2, 72 h, read-out: GI", "method_in_brief": "as §1"}, "[4]": {"test": "Antitumor activity against human HepG2 cells assessed as growth inhibition at 20 uM after 72 hrs by CCK-8 assay", "type": "functional", "conditions": "HepG2, 72 h, read-out: GI", "method_in_brief": "as §1"}, "[5]": {"test": "Cytotoxicity against human HL60 cells after 72 hrs by CCK-8 assay", "type": "functional, cell-based", "conditions": "HL-60, 72 h", "method_in_brief": "as §1"}, "[6]": {"test": "Cytotoxicity against human SW480 cells after 72 hrs by CCK-8 assay", "type": "functional, cell-based", "conditions": "SW480, 72 h", "method_in_brief": "as §1"}, "[7]": {"test": "Cytotoxicity against human HepG2 cells after 72 hrs by CCK-8 assay", "type": "functional, cell-based", "conditions": "HepG2, 72 h", "method_in_brief": "as §1"}, "[8]": {"test": "Cytotoxicity against human HCT116 cells after 72 hrs by CCK-8 assay", "type": "functional, cell-based", "conditions": "HCT-116, 72 h", "method_in_brief": "as §1"}, "[9]": {"test": "Cytotoxicity against human MDA-MB-231 cells after 72 hrs by CCK-8 assay", "type": "functional, cell-based", "conditions": "MDA-MB-231, 72 h", "method_in_brief": "as §1"}, "[10]": {"system": "HCT-116", "test": "Induction of apoptosis in human HCT116 cells assessed as early apoptotic cells at 0.1 uM after 48 hrs by Annexin V-FITC/propidium iodide staining based flow cytometry (reference value: 3.8%)", "type": "functional", "method_in_brief": "(§2)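 HCT116 seeded at 2×10^5 cells/well, cultured 6 h, then treated 48 h at 0.1, 0.5, 1, 4, 8 or 16 µM; DMSO (0.1%) served as vehicle. Cells washed twice in cold PBS, resuspended in binding buffer with FITC Annexin V and PI for 15 min at RT in the dark, diluted, and run on flow cytometry within 1 h.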"}, "[11]": {"system": "HCT-116", "test": "Induction of apoptosis in human HCT116 cells assessed as early apoptotic cells at 0.5 uM after 48 hrs by Annexin V-FITC/propidium iodide staining based flow cytometry (reference value: 3.8%)", "type": "functional", "method_in_brief": "as §2"}, "[12]": {"system": "HCT-116", "test": "Induction of apoptosis in human HCT116 cells assessed as late apoptotic cells at 0.5 uM after 48 hrs by Annexin V-FITC/propidium iodide staining based flow cytometry (reference value: 6.7%)", "type": "functional"}, "[13]": {"system": "HCT-116", "test": "Induction of apoptosis in human HCT116 cells assessed as early apoptotic cells at 1 uM after 48 hrs by Annexin V-FITC/propidium iodide staining based flow cytometry (reference value: 3.8%)", "type": "functional", "method_in_brief": "as §2"}, "[14]": {"system": "HCT-116", "test": "Induction of apoptosis in human HCT116 cells assessed as necrotic cells at 1 uM after 48 hrs by Annexin V-FITC/propidium iodide staining based flow cytometry (reference value: 0.8%)", "type": "functional"}, "[15]": {"system": "HCT-116", "test": "Induction of apoptosis in human HCT116 cells assessed as necrotic cells at 4 uM after 48 hrs by Annexin V-FITC/propidium iodide staining based flow cytometry (reference value: 0.8%)", "type": "functional"}, "[16]": {"system": "HCT-116", "test": "Induction of apoptosis in human HCT116 cells assessed as live cells at 8 uM after 48 hrs by Annexin V-FITC/propidium iodide staining based flow cytometry (reference value: 88.7%)", "type": "functional"}, "[17]": {"system": "HCT-116", "test": "Induction of apoptosis in human HCT116 cells assessed as late apoptotic cells at 8 uM after 48 hrs by Annexin V-FITC/propidium iodide staining based flow cytometry (reference value: 6.7%)", "type": "functional"}, "[18]": {"system": "HCT-116", "test": "Induction of apoptosis in human HCT116 cells assessed as necrotic cells at 16 uM after 48 hrs by Annexin V-FITC/propidium iodide staining based flow cytometry (reference value: 0.8%)", "type": "functional"}, "[19]": {"test": "Cell cycle arrest in human HCT116 cells assessed as G1 phase accumulation at 0.1 uM after 48 hrs by Annexin V-FITC/propidium iodide staining based flow cytometry (reference value: 40.83%)", "type": "functional", "conditions": "HCT-116"}, "[20]": {"test": "Cell cycle arrest in human HCT116 cells assessed as sub-G1 phase accumulation at 0.1 uM after 48 hrs by Annexin V-FITC/propidium iodide staining based flow cytometry (reference value: 4.36%)", "type": "functional", "conditions": "HCT-116"}, "[21]": {"test": "Cell cycle arrest in human HCT116 cells assessed as G1 phase accumulation at 0.5 uM after 48 hrs by Annexin V-FITC/propidium iodide staining based flow cytometry (reference value: 40.83%)", "type": "functional", "conditions": "HCT-116"}, "[22]": {"test": "Cell cycle arrest in human HCT116 cells assessed as G2/M phase accumulation at 0.5 uM after 48 hrs by Annexin V-FITC/propidium iodide staining based flow cytometry (reference value: 25.3%)", "type": "functional", "conditions": "HCT-116"}, "[23]": {"test": "Cell cycle arrest in human HCT116 cells assessed as G1 phase accumulation at 1 uM after 48 hrs by Annexin V-FITC/propidium iodide staining based flow cytometry (reference value: 40.83%)", "type": "functional", "conditions": "HCT-116"}, "[24]": {"test": "Cell cycle arrest in human HCT116 cells assessed as S phase accumulation at 1 uM after 48 hrs by Annexin V-FITC/propidium iodide staining based flow cytometry (reference value: 28.43%)", "type": "functional", "conditions": "HCT-116"}, "[25]": {"test": "Cell cycle arrest in human HCT116 cells assessed as sub-G1 phase accumulation at 1 uM after 48 hrs by Annexin V-FITC/propidium iodide staining based flow cytometry (reference value: 4.36%)", "type": "functional", "conditions": "HCT-116"}, "[26]": {"test": "Cell cycle arrest in human HCT116 cells assessed as S phase accumulation at 2 uM after 48 hrs by Annexin V-FITC/propidium iodide staining based flow cytometry (reference value: 28.43%)", "type": "functional", "conditions": "HCT-116"}, "[27]": {"test": "Cell cycle arrest in human HCT116 cells assessed as G2/M phase accumulation at 2 uM after 48 hrs by Annexin V-FITC/propidium iodide staining based flow cytometry (reference value: 25.3%)", "type": "functional", "conditions": "HCT-116"}, "[28]": {"test": "Cell cycle arrest in human HCT116 cells assessed as sub-G1 phase accumulation at 2 uM after 48 hrs by Annexin V-FITC/propidium iodide staining based flow cytometry (reference value: 4.36%)", "type": "functional", "conditions": "HCT-116"}, "[29]": {"test": "Cell cycle arrest in human HCT116 cells assessed as G1 phase accumulation at 3 uM after 48 hrs by Annexin V-FITC/propidium iodide staining based flow cytometry (reference value: 40.83%)", "type": "functional", "conditions": "HCT-116"}, "[30]": {"test": "Cell cycle arrest in human HCT116 cells assessed as G2/M phase accumulation at 3 uM after 48 hrs by Annexin V-FITC/propidium iodide staining based flow cytometry (reference value: 25.3%)", "type": "functional", "conditions": "HCT-116"}, "[31]": {"test": "Cell cycle arrest in human HCT116 cells assessed as S phase accumulation at 4 uM after 48 hrs by Annexin V-FITC/propidium iodide staining based flow cytometry (reference value: 28.43%)", "type": "functional", "conditions": "HCT-116"}, "[32]": {"system": "HCT-116", "test": "Induction of apoptosis in human HCT116 cells assessed as increase in Bax protein level after 9 hrs by Western blot method", "type": "functional, cell-based", "method_in_brief": "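HCT116 cells plated at 4 × 10⁵ cells/well in six-well plates. Incubated with or without compound for 9 h, then proteins extracted. Lysates resolved by 12% SDS-PAGE and immunoblotted with anti-Bax and anti-Bcl-2 antibodies.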"}}, "note": "Activity calls are given as the source filed them. The calls are words filed in the database; no cut-off is given here.", "data": [{"molecule": "CC(C)(C)OC(=O)/C=C1/C(=O)Nc2ccccc21", "values": [{"measurement": "inhibition of growth at 20 µM", "setting": "[1]", "value": 78.1, "unit": "%"}, {"measurement": "inhibition of growth at 20 µM", "setting": "[2]", "value": 94.5, "unit": "%"}, {"measurement": "inhibition of growth at 20 µM", "setting": "[3]", "value": 83.3, "unit": "%"}, {"measurement": "inhibition of growth at 20 µM", "setting": "[4]", "value": 86.1, "unit": "%"}, {"measurement": "IC50", "setting": "[5]", "value": 2450, "unit": "nM"}, {"measurement": "IC50", "setting": "[6]", "value": 5.68, "unit": "µM"}, {"measurement": "IC50", "setting": "[7]", "value": 4.64, "unit": "µM"}, {"measurement": "IC50", "setting": "[8]", "value": 2640, "unit": "nM"}, {"measurement": "IC50", "setting": "[9]", "value": 2520, "unit": "nM"}, {"measurement": "Activity", "setting": "[10]", "value": 3.2, "unit": "%"}, {"measurement": "Activity", "setting": "[11]", "value": 2.9, "unit": "%"}, {"measurement": "Activity", "setting": "[12]", "value": 7.5, "unit": "%"}, {"measurement": "Activity", "setting": "[13]", "value": 2.6, "unit": "%"}, {"measurement": "Activity", "setting": "[14]", "value": 1.3, "unit": "%"}, {"measurement": "Activity", "setting": "[15]", "value": 0.7, "unit": "%"}, {"measurement": "Activity", "setting": "[16]", "value": 78.4, "unit": "%"}, {"measurement": "Activity", "setting": "[17]", "value": 13.6, "unit": "%"}, {"measurement": "Activity", "setting": "[18]", "value": 2.1, "unit": "%"}, {"measurement": "Activity", "setting": "[19]", "value": 40.8, "unit": "%"}, {"measurement": "Activity", "setting": "[20]", "value": 1.27, "unit": "%"}, {"measurement": "Activity", "setting": "[21]", "value": 40.9, "unit": "%"}, {"measurement": "Activity", "setting": "[22]", "value": 27.4, "unit": "%"}, {"measurement": "Activity", "setting": "[23]", "value": 25.4, "unit": "%"}, {"measurement": "Activity", "setting": "[24]", "value": 34.3, "unit": "%"}, {"measurement": "Activity", "setting": "[25]", "value": 1.06, "unit": "%"}, {"measurement": "Activity", "setting": "[26]", "value": 25.2, "unit": "%"}, {"measurement": "Activity", "setting": "[27]", "value": 29.3, "unit": "%"}, {"measurement": "Activity", "setting": "[28]", "value": 3.42, "unit": "%"}, {"measurement": "Activity", "setting": "[29]", "value": 35.6, "unit": "%"}, {"measurement": "Activity", "setting": "[30]", "value": 22.6, "unit": "%"}, {"measurement": "Activity", "setting": "[31]", "value": 22.8, "unit": "%"}, {"measurement": "Activity", "setting": "[32]", "value": "Active"}]}]}
